The term inhibition in vivo denotes how much of the control response was suppressed. Usually IC50 stands for the point on the concentration scale where inhibition reaches its midpoint. Low readings indicate higher potency, high ones lower potency. The ED50 is the dose at which the effect has come halfway, by size or by number of responders.

SMILES strings stand for the structures.

Test [1] has as its system Rattus norvegicus. In words: Antiinflammatory activity in Sprague-Dawley rat assessed as inhibition of carrageenan-induced paw edema at 100 mg/kg, ip after 1 hr by plethysmometer. The class given is functional. The following applies: route intraperitoneal. Put shortly: (§1)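 Male Sprague-Dawley rats (250 g), fasted at least 16 h with free access to water, six per group. Test compound given IP at 100 mg/kg as 1 mL suspension in 0.5% methyl cellulose.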
Background: In the carrageenan paw model, swelling and tenderness develop within hours.

Test [2] has as its target T1, Prostaglandin G/H synthase 1 (Ovis aries, UniProt P05979).
T1 sequence (P05979 whole entry): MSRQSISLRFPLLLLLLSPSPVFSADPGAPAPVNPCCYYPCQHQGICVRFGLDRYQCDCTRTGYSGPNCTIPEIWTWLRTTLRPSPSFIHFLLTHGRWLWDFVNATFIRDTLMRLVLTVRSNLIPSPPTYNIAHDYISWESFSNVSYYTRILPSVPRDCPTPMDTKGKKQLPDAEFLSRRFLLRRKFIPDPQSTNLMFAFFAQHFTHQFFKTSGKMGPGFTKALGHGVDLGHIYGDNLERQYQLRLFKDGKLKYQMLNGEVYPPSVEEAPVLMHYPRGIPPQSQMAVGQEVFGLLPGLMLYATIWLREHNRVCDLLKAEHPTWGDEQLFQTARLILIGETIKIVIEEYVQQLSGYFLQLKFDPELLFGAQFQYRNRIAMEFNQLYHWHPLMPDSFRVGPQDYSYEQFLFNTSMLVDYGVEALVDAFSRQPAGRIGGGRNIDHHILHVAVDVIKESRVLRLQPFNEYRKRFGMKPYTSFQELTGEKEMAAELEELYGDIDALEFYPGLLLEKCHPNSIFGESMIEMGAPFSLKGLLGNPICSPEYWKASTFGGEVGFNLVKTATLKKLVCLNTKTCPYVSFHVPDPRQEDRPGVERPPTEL
The test can be described thus: Inhibition of ovine COX1 after 5 mins by enzyme immunoassay.

In test [3] the test system is Rattus norvegicus. In words: Antiinflammatory activity in Sprague-Dawley rat assessed as inhibition of carrageenan-induced paw edema at 100 mg/kg, ip after 2 hrs by plethysmometer. The following applies: route intraperitoneal. The class given is functional. Put shortly: as §1
Test [4] deals with Rattus norvegicus. The test can be described thus: Antiinflammatory activity in ip dosed Sprague-Dawley rat assessed as inhibition of carrageenan-induced paw edema after 2 hrs by plethysmometer. It is filed as functional. In outline:
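Male Sprague-Dawley rats (250 g), fasted at least 16 h with water available, six per group. Compounds dosed IP as 1 mL suspension in 0.5% methyl cellulose. Paw volume measured by water displacement plethysmometer before and after treatment. % inhibition = (1 − D/C) × 100 versus controls.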

For `O=C1c2cccc3cccc(c23)C(=O)N1c1cc(Cl)c(Cl)c(Cl)c1`, the inhibition in vivo at 100 mg/kg with Rattus norvegicus [1] amounted to 79%; in the test with Rattus norvegicus [3], 88%. In test [2], this compound showed an IC50 above 100 µM. Further, the median effective dose (ED50) in the test on Rattus norvegicus [4] was 115 mg/kg.

As to `COc1cc(N2C(=O)CCC2=O)cc(OC)c1OC`, the values for the inhibition in vivo at 100 mg/kg in the test on Rattus norvegicus [1] and with Rattus norvegicus [3] were 20% and 40%, respectively. The IC50 in test [2] was above 100 µM.

In the case of `O=C1CCC(=O)N1c1cc(Cl)c(Cl)c(Cl)c1`, the inhibition in vivo at 100 mg/kg was determined as 30% in the test with Rattus norvegicus [1] and 33% in the test on Rattus norvegicus [3]. This compound yielded a half-inhibitory concentration (IC50) in test [2] above 100 µM.

`COc1cc(N2C(=O)[C@H]3CC=CC[C@H]3C2=O)cc(OC)c1OC` yielded an IC50 in test [2] above 100 µM.

Compound `O=C1[C@H]2CC=CC[C@H]2C(=O)N1c1cc(Cl)c(Cl)c(Cl)c1` registered an IC50 in test [2] above 100 µM.

In the case of `COc1cc(N2C(=O)c3nccnc3C2=O)cc(OC)c1OC`, the inhibition in vivo at 100 mg/kg is 72% with Rattus norvegicus [1] and 84% in the test with Rattus norvegicus [3]. In test [2], this compound showed an IC50 above 100 µM. Also, the 50% effective dose (ED50) in the test with Rattus norvegicus [4] is 123 mg/kg.

Take `O=C1c2nccnc2C(=O)N1c1cc(Cl)c(Cl)c(Cl)c1`: the inhibition in vivo at 100 mg/kg was determined as 47% in the test on Rattus norvegicus [1] and 73% in the test with Rattus norvegicus [3]. Further, the IC50 in test [2] was above 100 µM. Also, the ED50 in the test on Rattus norvegicus [4] amounted to 175 mg/kg.

Consider `COc1cc(N2C(=O)c3ccccc3C2=O)cc(OC)c1OC`, for which the inhibition in vivo at 100 mg/kg was 43% with Rattus norvegicus [1] and 67% in the test on Rattus norvegicus [3]. Moreover, in test [2], the IC50 was above 100 µM. The median effective dose (ED50) in the test on Rattus norvegicus [4] was 185 mg/kg.

Turning to `O=C1c2ccccc2C(=O)N1c1cc(Cl)c(Cl)c(Cl)c1`, the inhibition in vivo at 100 mg/kg with Rattus norvegicus [1] is 49%; in the test with Rattus norvegicus [3] it was 70%. Moreover, the IC50 in test [2] is above 100 µM. In addition, the ED50 in the test with Rattus norvegicus [4] came to 172 mg/kg.

Take `COc1cc(N2C(=O)c3ccc([N+](=O)[O-])cc3C2=O)cc(OC)c1OC`: the inhibition in vivo at 100 mg/kg in the test with Rattus norvegicus [1] was 87%; with Rattus norvegicus [3] it was 94%. Besides, in test [2], 40 µM corresponded to half-maximal inhibition (IC50). In addition, the ED50 in the test with Rattus norvegicus [4] is 105 mg/kg.

For `O=C1c2ccc([N+](=O)[O-])cc2C(=O)N1c1cc(Cl)c(Cl)c(Cl)c1`, the inhibition in vivo at 100 mg/kg in the test with Rattus norvegicus [1] and with Rattus norvegicus [3] was 79% in each case. Inhibition in test [2] was half-maximal at 36.1 µM (IC50). For the same compound, the ED50 in the test with Rattus norvegicus [4] is 122 mg/kg.

Regarding `COc1cc(N2C(=O)c3ccc(C)cc3C2=O)cc(OC)c1OC`, the inhibition in vivo at 100 mg/kg worked out at 84% in the test on Rattus norvegicus [1] and 94% in the test with Rattus norvegicus [3]. Moreover, in test [2], the IC50 was above 100 µM. For the same compound, the ED50 with Rattus norvegicus [4] worked out at 107 mg/kg.

Consider `Cc1ccc2c(c1)C(=O)N(c1cc(Cl)c(Cl)c(Cl)c1)C2=O`, for which the inhibition in vivo at 100 mg/kg stood at 36% in the test on Rattus norvegicus [1] and 65% with Rattus norvegicus [3]. The IC50 in test [2] is above 100 µM. In addition, the ED50 in the test on Rattus norvegicus [4] is 183 mg/kg.

On to `COc1cc(N2C(=O)c3ccc(C(C)(C)C)cc3C2=O)cc(OC)c1OC`, for which the inhibition in vivo at 100 mg/kg in the test with Rattus norvegicus [1] was 60%; in the test with Rattus norvegicus [3], 89%. The concentration for half-maximal inhibition (IC50) in test [2] was above 100 µM. The median effective dose (ED50) in the test on Rattus norvegicus [4] turned out to be 146 mg/kg.

In the case of `CC(C)(C)c1ccc2c(c1)C(=O)N(c1cc(Cl)c(Cl)c(Cl)c1)C2=O`, the inhibition in vivo at 100 mg/kg with Rattus norvegicus [1] was 35%; in the test on Rattus norvegicus [3], 60%. Further, the half-inhibitory concentration (IC50) in test [2] was above 100 µM. Also, in the test with Rattus norvegicus [4], the ED50 worked out at 195 mg/kg.

For the compound `COc1cc(N2C(=O)c3cc(Cl)c(Cl)cc3C2=O)cc(OC)c1OC`, the inhibition in vivo at 100 mg/kg with Rattus norvegicus [1] came out at 59%; in the test with Rattus norvegicus [3], 80%. Also, in test [2], the IC50 was above 100 µM. In the test on Rattus norvegicus [4], the ED50 was found to be 186 mg/kg.

For the compound `O=C1c2cc(Cl)c(Cl)cc2C(=O)N1c1cc(Cl)c(Cl)c(Cl)c1`, the inhibition in vivo at 100 mg/kg with Rattus norvegicus [1] was found to be 75%; with Rattus norvegicus [3], 65%. Also, in test [2], the IC50 is above 100 µM. The ED50 in the test with Rattus norvegicus [4] turned out to be 187 mg/kg.

Regarding `COc1cc(N2C(=O)c3c(Cl)c(Cl)c(Cl)c(Cl)c3C2=O)cc(OC)c1OC`, the IC50 in test [2] is above 100 µM. Also, the inhibition in vivo at 100 mg/kg in the test with Rattus norvegicus [3] worked out at 53%. Further, the ED50 with Rattus norvegicus [4] is 212 mg/kg.

As to `O=C1c2c(Cl)c(Cl)c(Cl)c(Cl)c2C(=O)N1c1cc(Cl)c(Cl)c(Cl)c1`, the inhibition in vivo at 100 mg/kg with Rattus norvegicus [1] came out at 44%; in the test on Rattus norvegicus [3], 45%. The compound further gave an IC50 in test [2] above 100 µM. Also, the 50% effective dose (ED50) in the test with Rattus norvegicus [4] came out at 229 mg/kg.

Take `COc1cc(N2C(=O)c3c(Br)c(Br)c(Br)c(Br)c3C2=O)cc(OC)c1OC`: the inhibition in vivo at 100 mg/kg in the test on Rattus norvegicus [1] is 42%; in the test on Rattus norvegicus [3], 55%. Also, the IC50 in test [2] is above 100 µM. For the same compound, the ED50 in the test with Rattus norvegicus [4] turned out to be 213 mg/kg.

Regarding `O=C1c2c(Br)c(Br)c(Br)c(Br)c2C(=O)N1c1cc(Cl)c(Cl)c(Cl)c1`, the IC50 in test [2] was above 100 µM.

In the case of `COc1cc(N2C(=O)c3cccc4cccc(c34)C2=O)cc(OC)c1OC`, the results for the inhibition in vivo at 100 mg/kg with Rattus norvegicus [1] and in the test on Rattus norvegicus [3] were 86% and 91%, respectively. The IC50 in test [2] is above 100 µM. Also, the ED50 with Rattus norvegicus [4] is 117 mg/kg.

For the compound `COc1cc(-n2c(=O)c3ccccc3c3ccccc3c2=O)cc(OC)c1OC`, the inhibition in vivo at 100 mg/kg in the test on Rattus norvegicus [1] stood at 86%; in the test with Rattus norvegicus [3], 84%. The IC50 in test [2] was above 100 µM. For the same compound, the ED50 with Rattus norvegicus [4] worked out at 120 mg/kg.

For `O=c1c2ccccc2c2ccccc2c(=O)n1-c1cc(Cl)c(Cl)c(Cl)c1`, the inhibition in vivo at 100 mg/kg in the test on Rattus norvegicus [1] was found to be 75%; in the test with Rattus norvegicus [3], 72%. Moreover, in test [2], the IC50 is above 100 µM. In the test with Rattus norvegicus [4], the ED50 came to 150 mg/kg.

For the compound `COc1cc(N2C(=O)C3C(C2=O)C2(Cl)C(Cl)=C(Cl)C3(Cl)C2(Cl)Cl)cc(OC)c1OC` (stereo not drawn), the figures for the inhibition in vivo at 100 mg/kg with Rattus norvegicus [1] and in the test with Rattus norvegicus [3] were 36% and 34%, respectively. For the same compound, in test [2], the IC50 is above 100 µM.

As to `O=C1C2C(C(=O)N1c1cc(Cl)c(Cl)c(Cl)c1)C1(Cl)C(Cl)=C(Cl)C2(Cl)C1(Cl)Cl` (stereo not drawn), the inhibition in vivo at 100 mg/kg was 23% in the test with Rattus norvegicus [1] and 37% in the test with Rattus norvegicus [3]. The compound further displayed an IC50 in test [2] above 100 µM.

On to `O=C(O)Cc1ccccc1Nc1c(Cl)cccc1Cl` [DICLOFENAC], for which the inhibition in vivo at 100 mg/kg with Rattus norvegicus [1] was 88%; with Rattus norvegicus [3], 89%. In the test on Rattus norvegicus [4], the ED50 was determined as 114 mg/kg.

For the origin of these results see ChEMBL document CHEMBL1770101, “Synthesis, anti-inflammatory activity and COX-1/COX-2 inhibition of novel substituted cyclic imides. Part 1: Molecular docking study” (Eur J Med Chem, 2011).
